The structures appear in SMILES notation.

Sequence of MDR1 (ABCB1, P-glycoprotein) (P08183 whole entry): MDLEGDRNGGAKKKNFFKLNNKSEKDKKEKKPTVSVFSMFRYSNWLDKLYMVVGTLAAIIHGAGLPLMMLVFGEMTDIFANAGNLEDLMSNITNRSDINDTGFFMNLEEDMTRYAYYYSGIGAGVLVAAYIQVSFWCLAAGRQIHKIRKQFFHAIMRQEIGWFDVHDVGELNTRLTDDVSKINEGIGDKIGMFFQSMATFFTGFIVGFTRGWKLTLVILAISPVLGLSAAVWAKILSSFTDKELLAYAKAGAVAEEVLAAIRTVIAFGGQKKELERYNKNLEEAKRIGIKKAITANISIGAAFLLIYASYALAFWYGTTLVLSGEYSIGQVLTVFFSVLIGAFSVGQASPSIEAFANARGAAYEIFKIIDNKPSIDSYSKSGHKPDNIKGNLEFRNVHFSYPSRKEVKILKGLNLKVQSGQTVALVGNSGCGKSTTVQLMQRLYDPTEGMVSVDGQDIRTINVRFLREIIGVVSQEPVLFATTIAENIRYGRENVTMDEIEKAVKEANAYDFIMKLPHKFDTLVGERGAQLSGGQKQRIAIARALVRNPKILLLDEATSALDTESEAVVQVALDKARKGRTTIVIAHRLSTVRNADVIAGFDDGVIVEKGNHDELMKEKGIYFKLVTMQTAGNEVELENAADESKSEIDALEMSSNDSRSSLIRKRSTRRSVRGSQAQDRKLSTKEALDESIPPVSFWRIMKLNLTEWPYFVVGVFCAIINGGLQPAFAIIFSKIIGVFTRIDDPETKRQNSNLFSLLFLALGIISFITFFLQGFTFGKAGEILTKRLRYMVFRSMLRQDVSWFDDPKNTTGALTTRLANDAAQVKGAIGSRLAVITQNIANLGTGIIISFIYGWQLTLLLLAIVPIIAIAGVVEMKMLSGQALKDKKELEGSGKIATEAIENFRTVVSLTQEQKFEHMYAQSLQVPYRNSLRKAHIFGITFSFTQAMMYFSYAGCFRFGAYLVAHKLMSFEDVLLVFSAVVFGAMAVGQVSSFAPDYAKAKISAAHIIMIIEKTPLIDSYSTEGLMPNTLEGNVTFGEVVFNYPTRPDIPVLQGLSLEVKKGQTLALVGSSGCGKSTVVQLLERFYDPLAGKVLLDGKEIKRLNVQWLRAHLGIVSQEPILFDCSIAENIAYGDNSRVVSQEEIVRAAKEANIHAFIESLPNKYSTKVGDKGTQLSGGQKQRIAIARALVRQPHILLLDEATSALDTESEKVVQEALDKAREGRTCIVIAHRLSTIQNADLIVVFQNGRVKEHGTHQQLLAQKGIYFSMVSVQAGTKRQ

The test system of one series is Western equine encephalitis virus. Put plainly: Antiviral activity against Western equine encephalomyelitis virus infected in human BE(2)-C cells assessed as inhibition of viral RNA replication after 18 to 20 hrs by luciferase reporter gene assay. Type of series: functional, cell-based.
Settings: not given
A word on the IC50: it is the midpoint of a concentration-inhibition curve. For `O=C(NCCc1ccncc1)C1CCN(C(=O)c2cc3ccc(F)cc3n2Cc2ccc(Cl)cc2)CC1`, the concentration for half-maximal inhibition (IC50) was found to be 0.6 µM.

On to `O=C(NCCc1ccncc1)C1CCN(C(=O)c2cc3cc(F)ccc3n2Cc2ccc(Cl)cc2)CC1`, for which the IC50 came out at 0.9 µM.

On to `O=C(NCCc1ccncc1)C1CCN(C(=O)c2cc(F)cn2Cc2ccc(Cl)cc2)CC1`, for which the IC50 came out at 0.9 µM.

As for `CN(C)C(=O)C1CCN(C(=O)c2cc3ccccc3n2Cc2ccc(Cl)cc2)CC1`, the IC50 turned out to be 10.5 µM.

As to `O=C(NCCc1ccncc1)C1CCN(C(=O)c2nccn2Cc2ccc(Cl)cc2)CC1`, the IC50 is above 50 µM.

With `CN1CCN(C(=O)C2CCN(C(=O)c3cc4ccccc4n3Cc3ccc(Cl)cc3)CC2)CC1`, the IC50 turned out to be 31.4 µM.

`O=C(NCCc1cccnc1)C1CCN(C(=O)c2cc3ccccc3n2Cc2ccc(Cl)cc2)CC1`: the IC50 was 5.3 µM.

`O=C(NCCc1ccccn1)C1CCN(C(=O)c2cc3ccccc3n2Cc2ccc(Cl)cc2)CC1`: the IC50 was 22.4 µM.

As for `O=C(NCCCc1ccncc1)C1CCN(C(=O)c2cc3ccccc3n2Cc2ccc(Cl)cc2)CC1`, the IC50 came to 31.9 µM.

On to `CC(CNC(=O)C1CCN(C(=O)c2cc3ccccc3n2Cc2ccc(Cl)cc2)CC1)c1ccncc1` (stereo not drawn), for which the half-maximal inhibitory concentration (IC50) came out at 1.7 µM.

Regarding `CN(CCc1ccncc1)C(=O)C1CCN(C(=O)c2cc3ccccc3n2Cc2ccc(Cl)cc2)CC1`, the IC50 is 1.6 µM.

Take `O=C(NCC1COc2cnccc21)C1CCN(C(=O)c2cc3ccccc3n2Cc2ccc(Cl)cc2)CC1` (stereo not drawn): the concentration for half-maximal inhibition (IC50) is 3.6 µM.

Test system in the next series: not listed separately
The series can be described thus: Cytotoxicity against human BE(2)-C cells after 18 to 20 hrs by MTT assay. Type of series: cell-based. Conditions: BE(2)-C cells. In general terms: Tetrazolium assays rely on reduction of a dye to a coloured formazan, in cell work by metabolically active cells.
A word on the CC50: it is the concentration that lowers cell viability or growth by half. The low end stands for harm at low concentration, the high end for better tolerance by the cells. Consider `CN(C)C(=O)C1CCN(C(=O)c2cc3ccccc3n2Cc2ccc(Cl)cc2)CC1`, for which the CC50 was above 100 µM.

Molecule `O=C(NCCc1ccncc1)C1CCN(C(=O)c2nccn2Cc2ccc(Cl)cc2)CC1` had a CC50 above 50 µM.

Still in this series, the particulars now being: be(2)-c.
`O=C(NCCc1ccncc1)C1CCN(C(=O)c2cc3ccc(F)cc3n2Cc2ccc(Cl)cc2)CC1` registered a CC50 of 43.1 µM.

For the molecule `O=C(NCCc1ccncc1)C1CCN(C(=O)c2cc3cc(F)ccc3n2Cc2ccc(Cl)cc2)CC1`, the cytotoxic concentration (CC50) was found to be 52.5 µM.

Molecule `O=C(NCCc1ccncc1)C1CCN(C(=O)c2cc(F)cn2Cc2ccc(Cl)cc2)CC1` came in with a CC50 of 8 µM.

As to `CN1CCN(C(=O)C2CCN(C(=O)c3cc4ccccc4n3Cc3ccc(Cl)cc3)CC2)CC1`, the CC50 was 75.6 µM.

`O=C(NCCc1cccnc1)C1CCN(C(=O)c2cc3ccccc3n2Cc2ccc(Cl)cc2)CC1` yielded a CC50 of 39.4 µM.

As for `O=C(NCCc1ccccn1)C1CCN(C(=O)c2cc3ccccc3n2Cc2ccc(Cl)cc2)CC1`, the midpoint of cytotoxicity, the CC50, lay at 86.2 µM.

For `O=C(NCCCc1ccncc1)C1CCN(C(=O)c2cc3ccccc3n2Cc2ccc(Cl)cc2)CC1`, the midpoint of cytotoxicity, the CC50, lay at 71.5 µM.

In turn, `CC(CNC(=O)C1CCN(C(=O)c2cc3ccccc3n2Cc2ccc(Cl)cc2)CC1)c1ccncc1` (stereo not drawn) gave a half-maximal cytotoxic concentration (CC50) of 98.2 µM.

`CN(CCc1ccncc1)C(=O)C1CCN(C(=O)c2cc3ccccc3n2Cc2ccc(Cl)cc2)CC1` returned a CC50 of 47.9 µM.

As to `O=C(NCC1COc2cnccc21)C1CCN(C(=O)c2cc3ccccc3n2Cc2ccc(Cl)cc2)CC1` (stereo not drawn), the CC50 worked out at 75.8 µM.

Test system in the next series: not listed separately
The series can be described thus: Cytotoxicity against human BE(2)-C cells assessed as cell viability at 25 uM after 24 hrs by MTT assay relative to control. The format is cell-based. Conditions: read-out: Activity.
Regarding `O=C(NCCc1ccncc1)C1CCN(C(=O)c2cc3ccc(F)cc3n2Cc2ccc(Cl)cc2)CC1`, the viability at 24 h, 25 µM was determined as 69.2%.

Regarding `CC(CNC(=O)C1CCN(C(=O)c2cc3ccccc3n2Cc2ccc(Cl)cc2)CC1)c1ccncc1` (stereo not drawn), the viability at 24 h, 25 µM turned out to be 74%.

In a further series the test system is Fort Morgan virus. Put plainly: Antiviral activity against Fort Morgan virus infected in human BE(2)-C cells assessed as reduction of viral titer at 25 uM after 24 hrs by plaque reduction assay (reference value: 47.1 +/- 10.5 x 10^6 pfu/ml). The format is functional.
Settings: not given
Background: In a plaque reduction assay, fewer plaques than in the control indicate reduced infectivity or spread.
For the molecule `O=C(NCCc1ccncc1)C1CCN(C(=O)c2cc3ccc(F)cc3n2Cc2ccc(Cl)cc2)CC1`, the Activity is on record as 1.6 ×10⁶ PFU/ml.

For `CC(CNC(=O)C1CCN(C(=O)c2cc3ccccc3n2Cc2ccc(Cl)cc2)CC1)c1ccncc1` (stereo not drawn), the Activity amounted to 13.3 ×10⁶ PFU/ml.

A further series addresses MDR1 (ABCB1, P-glycoprotein) (Homo sapiens, UniProt P08183). The series can be described thus: Inhibition of human MDR1 expressed in MDCK2 cells assessed as increase of rhodamine 123 uptake at 30 uM up to 240 mins relative to control. Type of series: ADME, cell-based, MDCK-II. Conditions: MDCK2 cells expressing human MDR1, probe rhodamine 123. The method in brief:
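Confluent MDR1-MDCKII cells (human Pgp-transfected) given fresh DMEM with 10 μM rhodamine 123, plus vehicle, tariquidar (5 μM) or compound (30 μM). Uptake at 37°C from 1 to 240 min, stopped by ice-cold PBS washes. Fluorescence read at ex 525/em 560-640 nm. Result expressed as % of same-day tariquidar effect, (Cav−Cveh)*100/(Ctar−Cveh). Triplicates on ≥3 occasions.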
The term inhibition denotes the share of the control response that was lost under treatment. Turning to `O=C(NCCc1ccncc1)C1CCN(C(=O)c2cc3ccc(F)cc3n2Cc2ccc(Cl)cc2)CC1`, the inhibition at 4 h, 30 µM came to 30.8%.

On to `O=C(NCCc1ccncc1)C1CCN(C(=O)c2cc3cc(F)ccc3n2Cc2ccc(Cl)cc2)CC1`, for which the inhibition at 4 h, 30 µM was found to be 42.6%.

As to `CN(C)C(=O)C1CCN(C(=O)c2cc3ccccc3n2Cc2ccc(Cl)cc2)CC1`, the inhibition at 4 h, 30 µM turned out to be 23.2%.

`O=C(NCCc1ccncc1)C1CCN(C(=O)c2nccn2Cc2ccc(Cl)cc2)CC1`: the inhibition at 4 h, 30 µM was determined as 0.13%.

Take `O=C(NCCc1cccnc1)C1CCN(C(=O)c2cc3ccccc3n2Cc2ccc(Cl)cc2)CC1`: the inhibition at 4 h, 30 µM came out at 30.1%.

As for `O=C(NCCc1ccccn1)C1CCN(C(=O)c2cc3ccccc3n2Cc2ccc(Cl)cc2)CC1`, the inhibition at 4 h, 30 µM is 21.9%.

In the case of `O=C(NCCCc1ccncc1)C1CCN(C(=O)c2cc3ccccc3n2Cc2ccc(Cl)cc2)CC1`, the inhibition at 4 h, 30 µM turned out to be 35.2%.

`CC(CNC(=O)C1CCN(C(=O)c2cc3ccccc3n2Cc2ccc(Cl)cc2)CC1)c1ccncc1` (stereo not drawn): the inhibition at 4 h, 30 µM is 25.4%.

Take `CN(CCc1ccncc1)C(=O)C1CCN(C(=O)c2cc3ccccc3n2Cc2ccc(Cl)cc2)CC1`: the inhibition at 4 h, 30 µM came out at 72%.

Consider `O=C(NCC1COc2cnccc21)C1CCN(C(=O)c2cc3ccccc3n2Cc2ccc(Cl)cc2)CC1` (stereo not drawn), for which the inhibition at 4 h, 30 µM worked out at 47%.

Test system in a further series: not listed separately
Put plainly: Kinetic solubility of the compound. The format is physicochemical.
Settings: not given
In turn, `O=C(NCCc1ccncc1)C1CCN(C(=O)c2cc3cc(F)ccc3n2Cc2ccc(Cl)cc2)CC1` yielded a Kinetic_solubility of 31 µM.

As for `O=C(NCCc1ccncc1)C1CCN(C(=O)c2cc(F)cn2Cc2ccc(Cl)cc2)CC1`, the Kinetic_solubility was 125 µM.

`CN(C)C(=O)C1CCN(C(=O)c2cc3ccccc3n2Cc2ccc(Cl)cc2)CC1` showed a Kinetic_solubility of 62 µM.

As for `O=C(NCCCc1ccncc1)C1CCN(C(=O)c2cc3ccccc3n2Cc2ccc(Cl)cc2)CC1`, the Kinetic_solubility was 16 µM.

The series is the same for the next values; noted with them: read-out: Kinetic_solubility.
Consider `O=C(NCCc1ccncc1)C1CCN(C(=O)c2nccn2Cc2ccc(Cl)cc2)CC1`, for which the solubility kinetic was above 500 µM.

The values are drawn from ChEMBL document CHEMBL3085701, “Optimization of novel indole-2-carboxamide inhibitors of neurotropic alphavirus replication” (J Med Chem, 2013).
